Screening results as filed in PubChem.
Compounds with a hit are over-represented: about 3.5% of the library has one in this group of screens.
MrgX1 allo act = allosterically activates human MrgX1 receptor signaling; Q96LB2; MrgX1-HEK293, Fluo-4 calcium flux, FDSS; stronger effect = higher value; B-score at 10 µM; actives 0.63% (n = 310,000);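 active = plate-corrected calcium response at least 3 library SD above typical, normal starting fluorescence, not activating the receptor alone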;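 also: compound read alongside a low EC10 to EC30 dose of BAM8-22 agonist; peak minus trough fluorescence over baseline measured at the second addition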
MrgX1 antagonist = antagonists of human MrgX1 receptor; AID 588676; B-score at 10 µM; actives 1.3% (n = 310,000); Q96LB2; MRGX1-HEK293 calcium flux, Fluo-4, BAM8-22 antagonism; stronger effect = lower value;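 active = calcium-response B-score plate-corrected more than 3 library SD below zero, starting fluorescence within 5 deviations, no agonist response on first addition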;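 also: peak minus trough fluorescence over baseline after final BAM8-22 challenge near maximal dose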
MrgX1 agonist = agonists of human MrgX1 receptor; actives 0.44% (n = 310,000); Q96LB2; B-score at 10 µM; MrgX1-HEK293 cells, Fluo-4 calcium fluorescence, agonist mode; stronger effect = higher value;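 active = calcium response B-score plate-corrected fluorescence ratio at least 3 library SD, with starting fluorescence B-score inside 5 SD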
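times = overnight plating, then 30 min 37 °C plus 30 min room-temperature dye loading | assay system = stable human MrgX1 HEK293 cell line | input = fifteen thousand cells per well | signal = kinetic calcium dye fluorescence, Fluo-4 NW | dosing = compound delivered in addition one of three | read-out = B-scored fluorescence response ratio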
RGS4 act = potentiators or activators of RGS4. B-score at 10 µM. actives 0.92% (n = 310,000). HEK293 M3R/inducible RGS4, carbachol calcium flux Fluo4; stronger effect = lower value;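 active = B-score of the integrated calcium signal more than 4 SD below the library mean, with starting fluorescence not abnormally high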;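 also: negative B-score means reduced calcium response which marks RGS4 activation or potentiation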
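Also added: carbachol at ECmax as muscarinic agonist stimulus; Assay system: HEK293 cells with stable M3R and inducible RGS4; Timing: overnight RGS4 induction, 30 min dye load 37 °C, 20 min compound RT; Measured by: Fluo4-AM (2 µM) calcium-flux fluorescence, kinetic read.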
RGS4 inh = inhibitors of human RGS4; P49798; HEK293 M3R/RGS4 inducible, Fluo-4 calcium flux; stronger effect = higher value; triggered by carbachol at its EC20; B-score at 10 µM; actives 0.45% (n = 310,000); AID 463165;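 active = B-score, a plate-corrected calcium signal, over three deviations above library mean, with baseline fluorescence within five deviations of library mean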;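 also: RGS4 expression induced by doxycycline in cells with stable M3 receptor; B-score is computed from the integrated fluorescence ratio over baseline after carbachol; higher B-score means a larger calcium signal and so more RGS4 inhibition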
Target sequence (P49798 whole entry, looked up): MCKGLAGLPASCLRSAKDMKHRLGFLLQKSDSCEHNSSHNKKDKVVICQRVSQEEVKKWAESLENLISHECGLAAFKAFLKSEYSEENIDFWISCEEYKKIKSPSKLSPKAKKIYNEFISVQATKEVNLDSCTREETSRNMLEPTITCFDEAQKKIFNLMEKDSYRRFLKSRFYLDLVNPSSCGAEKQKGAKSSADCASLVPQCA
RGS4 block valid = validation of RGS4 inhibitors. calcium response, % at 10 µM. shares compounds with RGS4 inh. actives 65% (n = 1,700). HEK293 M3R/RGS4, carbachol calcium Fluo-4 fluorescence; carbachol added at its EC20; 0 = buffer wells, 100 = carbachol control;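 active = duplicate-averaged calcium response above the buffer-only control mean plus 5 SD of those controls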;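 also: integrated fluorescence ratio F max minus min over baseline F0; higher response in RGS4-induced cells means RGS4 inhibition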
RGS4 uninduced = checks RGS4 inhibitor effects in non-induced HEK293 M3R cells. shares compounds with RGS4 inh. carbachol calcium Fluo-4; submaximal (EC20) carbachol stimulus; buffer wells 0%, carbachol control wells 100%. activity (percent), % at 10 µM. actives 20% (n = 1,900); call rule not given here;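 also: RGS4 induction absent so cells express M3R without RGS4; higher means more calcium signal and flags a non-specific hit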
RGS4 inh ctr2 = second counter-screen for RGS4 inhibitors: non-induced cells without carbachol | shares compounds with RGS4 inh | HEK293 M3R/RGS4 non-induced, Fluo-4 calcium, no carbachol; normalised: buffer wells 0%, carbachol wells 100% | calcium response (agonist-mode artifact), % at 10 µM | actives 22% (n = 1,900) | AID 493001;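 active = duplicate-averaged calcium rise in uninduced cells above buffer wells' mean plus 5 SD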
Numbers without * were called inactive; i = inactive; · = no result shown.

SMILES | MrgX1 allo act | MrgX1 antagonist | MrgX1 agonist | RGS4 act | RGS4 inh | RGS4 block valid | RGS4 uninduced | RGS4 inh ctr2
COC(=O)c1ccccc1-c1ccc(C(c2c(C)[nH][nH]c2=O)c2c(C)[nH][nH]c2=O)o1 | i | i | i | i | i | · | · | ·
COC(=O)c1ccc(OC)c(OC)c1Cl | i | i | i | i | 5.81* | 5.5%* | i | i
Cc1cc(C)c(-c2csc(NC(=O)C3=COCCO3)n2)cc1C | i | i | i | i | i | · | i | i
COCCNC(=S)N(CCc1c(C)[nH]c2ccc(F)cc12)Cc1cccs1 | i | i | i | i | i | i | i | i
CN(C)C1(CNC(=O)Nc2ccccc2)CCCCC1 | i | i | i | i | 4.67* | i | i | i
CCOc1ccc(Br)cc1CC(=O)O | i | i | i | i | i | · | · | ·
COC(=O)c1cn(C(=O)/C=C/c2ccc(OC)c(OC)c2)c2ccccc12 | i | i | i | i | 4.7* | i | i | i
Cc1noc(/C=C/c2ccccn2)c1[N+](=O)[O-] | i | i | i | i | 6.84* | 27.0%* | 29.5%* | i
COc1ccc(Oc2ccccc2/C=N/O)cc1 | i | i | i | i | i | · | · | ·
Cc1cccc(NC(=S)/N=C(\N)Nc2nc(C)c3ccc(C)cc3n2)c1 | i | i | i | i | i | · | · | ·
CCOC(=O)C1CCN(C(=O)CN2C(=O)c3ccccc3Sc3ncccc32)CC1 | i | i | i | i | i | · | · | ·
CC(C)(C)C(=O)CN1C(=O)NC2(CCOc3ccccc32)C1=O (stereo not drawn) | i | i | i | i | i | · | · | ·
CC(=O)C1=C(S(=O)(=O)c2ccc(C)cc2)CS(=O)(=O)C1 | · | · | · | i | 25.5* | 39.5%* | i | i
CC(=O)N1CCc2cc(S(=O)(=O)NC(C(=O)NC(C)c3ccccc3)C(C)C)ccc21 (stereo not drawn) | i | i | i | i | i | i | i | i
CCOC(=O)CSc1nc2ccccc2n2c(C)nnc12 | i | i | i | i | i | · | · | ·
COc1ccc2cc(C3C(C#N)=C(N)OC(C)=C3C(C)=O)c(Cl)nc2c1 (stereo not drawn) | i | i | i | i | 5.6* | 32.5%* | i | i
Cc1ccc(SCc2[nH]nc3c2C2(C(=O)Nc4ccc([N+](=O)[O-])cc42)C(C#N)=C(N)O3)cc1 (stereo not drawn) | i | i | i | i | 6.07* | i | i | i
CCOC(=O)COc1ccc(/C=C/[N+](=O)[O-])c(OCC(=O)OCC)c1 | i | i | i | i | 11.3* | 24.5%* | 33.5%* | i
N#CC1=C(N)N=C(SCc2cccc3ccccc23)C(C(N)=O)C12CCCCC2 (stereo not drawn) | i | i | i | i | 5.9* | 16.5%* | i | i
Cc1[nH]nc(-c2ccc(O)cc2O)c1-c1ccc(Cl)cc1 | i | i | i | i | 28* | 54.5%* | i | 32.0%*
CCOC(=O)[C@@H]1[C@H]2COc3cc(OC)ccc3[C@@H]2N2C(=O)N(c3ccc(Cl)cc3)C(=O)[C@]12C | i | i | i | i | i | i | i | i
COC(=O)c1ccc(C(=O)OC)c(NC(=O)CCS(=O)(=O)Cc2ccccc2)c1 | i | i | i | i | i | · | · | ·
O=C(CNc1ccc(Br)cc1)c1ccc(O)cc1 | i | i | i | i | 9.59* | 22.5%* | i | i
Cc1ccc(N=C2NC(=O)/C(=C/c3cccnc3)S2)c(C)c1 | i | i | i | i | 7.89* | 19.5%* | i | i
